Data reported in ChEMBL document CHEMBL3297654, “Synthesis, antimicrobial and cytotoxic activities, and structure-activity relationships of gypsogenin derivatives against human cancer cells” (Eur J Med Chem, 2014).
Active and inactive are the calls of the source. The calls are words filed in the database; no cut-off is given here.

How the values were obtained:
HL-60 [1] = experiment: Antiproliferative activity against human HL60 cells after 24 and 72 hrs by MTT assay; type: functional, cell-based
Outline: (§1)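 ATCC human cell lines are kept in RPMI, DMEM or McCoy's 5A with 10–15% heat-inactivated FCS at 37 °C and 5% CO2. They are seeded at 1×10^4–1×10^5 cells/mL in 48-well plates and exposed to 0.5, 10, 20 or 40 µM. Viability is read by MTT (590 nm) at 24 and 72 h. Growth is expressed relative to untreated cells and IC50 is fitted, in triplicate.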

HT-29 [2] = experiment: Antiproliferative activity against human HT-29 cells after 24 and 72 hrs by MTT assay; type: functional, cell-based; outline: as §1
Caco-2 [3] = experiment: Antiproliferative activity against human Caco2 cells after 24 and 72 hrs by MTT assay; type: functional, cell-based; outline: as §1
[4] = Antiproliferative activity against human Saos2 cells after 24 and 72 hrs by MTT assay; type: functional, cell-based; details: SAOS-2; outline: as §1
HeLa [5] = experiment: Antiproliferative activity against human HeLa cells after 24 and 72 hrs by MTT assay; type: functional, cell-based; outline: as §1
HL-60 [6] = experiment: Induction of apoptosis in human HL60 cells at 0.5 uM after 48 hrs by Hoechst 33258/propidium iodide staining based phase contrast microscopic analysis; type: functional
Outline: (§2)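 Cells in 48-well plates treated with 0.5, 10, 20 or 40 µM for 24 and 48 h. Values are read at 48 h, 20 µM for test agents and 0.5 µM for controls. Staining is Hoechst 33258/propidium iodide double staining with fluorescence microscopy. Blue nuclei are viable or early-to-mid apoptotic, and pink nuclei are late apoptotic or necrotic. Apoptosis and necrosis are scored from chromatin condensation as % of cells. Cells are grown at 37 °C in 5% CO2 in RPMI, DMEM or McCoy's 5A with 10–15% heat-inactivated FCS.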

HT-29 [7] = experiment: Induction of apoptosis in human HT-29 cells at 0.5 uM after 48 hrs by Hoechst 33258/propidium iodide staining based phase contrast microscopic analysis; type: functional; outline: as §2
Caco-2 [8] = experiment: Induction of apoptosis in human Caco2 cells at 0.5 uM after 48 hrs by Hoechst 33258/propidium iodide staining based phase contrast microscopic analysis; type: functional; outline: as §2
SAOS-2 [9] = experiment: Induction of apoptosis in human Saos2 cells at 0.5 uM after 48 hrs by Hoechst 33258/propidium iodide staining based phase contrast microscopic analysis; type: functional; outline: as §2
MCF7 [10] = experiment: Induction of apoptosis in human MCF7 cells at 0.5 uM after 48 hrs by Hoechst 33258/propidium iodide staining based phase contrast microscopic analysis; type: functional; outline: as §2
HeLa [11] = experiment: Induction of apoptosis in human HeLa cells at 0.5 uM after 48 hrs by Hoechst 33258/propidium iodide staining based phase contrast microscopic analysis; type: functional; outline: as §2
HL-60 [12] = experiment: Induction of necrosis in human HL60 cells at 0.5 uM after 48 hrs by Hoechst 33258/propidium iodide staining based phase contrast microscopic analysis; type: functional; outline: as §2
HT-29 [13] = experiment: Induction of necrosis in human HT-29 cells at 0.5 uM after 48 hrs by Hoechst 33258/propidium iodide staining based phase contrast microscopic analysis; type: functional; outline: as §2
Caco-2 [14] = experiment: Induction of necrosis in human Caco2 cells at 0.5 uM after 48 hrs by Hoechst 33258/propidium iodide staining based phase contrast microscopic analysis; type: functional; outline: as §2
SAOS-2 [15] = experiment: Induction of necrosis in human Saos2 cells at 0.5 uM after 48 hrs by Hoechst 33258/propidium iodide staining based phase contrast microscopic analysis; type: functional; outline: as §2
MCF7 [16] = experiment: Induction of necrosis in human MCF7 cells at 0.5 uM after 48 hrs by Hoechst 33258/propidium iodide staining based phase contrast microscopic analysis; type: functional; outline: as §2
HeLa [17] = experiment: Induction of necrosis in human HeLa cells at 0.5 uM after 48 hrs by Hoechst 33258/propidium iodide staining based phase contrast microscopic analysis; type: functional; outline: as §2
Micrococcus luteus [18] = experiment: Antimicrobial activity against Micrococcus luteus ATCC 9341 assessed as zone of inhibition at 15 mg for 24 hrs at 30 degC by disk diffusion test; type: functional; details: ATCC 9341, 24 h, read-out: DIZ
Enterococcus faecalis [19] = experiment: Antimicrobial activity against Enterococcus faecalis ATCC 29212 assessed as zone of inhibition at 15 mg for 24 hrs at 37 degC by disk diffusion test; type: functional, organism-based
Bacillus subtilis [20] = experiment: Antimicrobial activity against Bacillus subtilis ATCC 6633 assessed as zone of inhibition at 15 mgby disk diffusion test; type: functional
Escherichia coli = experiment: Antimicrobial activity against Escherichia coli ATCC 25922 assessed as zone of inhibition at 10 mg for 24 hrs at 37 degC by disk diffusion test; type: functional, organism-based
Salmonella typhimurium = experiment: Antimicrobial activity against Salmonella typhimurium ATCC 14028 assessed as zone of inhibition at 10 mg for 24 hrs at 37 degC by disk diffusion test; type: functional; details: Salmonella enterica subsp. enterica serovar Typhimurium
Micrococcus luteus [21] = experiment: Antimicrobial activity against Micrococcus luteus ATCC 9341 assessed as zone of inhibition at 10 mg for 24 hrs at 30 degC by disk diffusion test; type: functional
Staphylococcus aureus = experiment: Antimicrobial activity against Staphylococcus aureus ATCC 25923 assessed as zone of inhibition at 10 mg for 24 hrs at 37 degC by disk diffusion test; type: functional
[22] = test system: Staphylococcus epidermidis; experiment: Antimicrobial activity against Staphylococcus epidermidis ATCC 12228 assessed as zone of inhibition at 10 mg for 24 hrs at 37 degC by disk diffusion test; type: functional
Klebsiella pneumoniae = experiment: Antimicrobial activity against Klebsiella pneumoniae ATCC 13882 assessed as zone of inhibition at 10 mg for 24 hrs at 37 degC by disk diffusion test; type: functional, organism-based
Outline: (§3)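 Agar well diffusion following NCCLS disc susceptibility guidance. Compounds were held as 1000 µg/mL stocks in DMSO. Broth cultures (18–24 h) were adjusted to 0.5 McFarland (1×10^8 cells/mL) and spread on Mueller Hinton agar. A 6 mm well was cut and filled with 30 µL compound. Plates were incubated 24 h at 37 °C, and the inhibition zone diameter was measured in mm.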

Pseudomonas aeruginosa = experiment: Antimicrobial activity against Pseudomonas aeruginosa ATCC 35032 assessed as zone of inhibition at 10 mg for 24 hrs at 37 degC by disk diffusion test; type: functional, organism-based; outline: as §3
Proteus vulgaris = experiment: Antimicrobial activity against Proteus vulgaris ATCC 33420 assessed as zone of inhibition at 10 mg by disk diffusion test; type: functional, organism-based
Enterococcus faecalis [23] = experiment: Antimicrobial activity against Enterococcus faecalis ATCC 29212 assessed as zone of inhibition at 10 mg for 24 hrs at 37 degC by disk diffusion test; type: functional; outline: as §3
Bacillus cereus = experiment: Antimicrobial activity against Bacillus cereus ATCC 11778 assessed as zone of inhibition at 10 mg for 24 hrs at 30 degC by disk diffusion test; type: functional, organism-based
Outline: (§4)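 Well diffusion on Mueller Hinton agar per NCCLS disc susceptibility tests. DMSO stocks were 1000 µg/mL. Bacterial broth cultures (18–24 h) were adjusted to 0.5 McFarland, about 1×10^8 cells/mL. A 6 mm well received 30 µL compound. Incubation was 24 h at 30 °C, and zone diameters were read in mm. B. thuringiensis was a fecal clinical isolate grown in nutrient broth.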

Bacillus subtilis [24] = experiment: Antimicrobial activity against Bacillus subtilis ATCC 6633 assessed as zone of inhibition at 10 mg by disk diffusion test; type: functional, organism-based
Bacillus thuringiensis = experiment: Antimicrobial activity against Bacillus thuringiensis assessed as zone of inhibition at 10 mg for 24 hrs at 30 degC by disk diffusion test; type: functional, organism-based; outline: as §4
Cyberlindnera jadinii = experiment: Antimicrobial activity against Candida utilis ATCC 9950 assessed as zone of inhibition at 100 mg for 24 hrs at 30 degC by disk diffusion test; type: functional, organism-based
Outline: (§5)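 Yeast well-diffusion assay on Mueller Hinton agar following NCCLS disc susceptibility procedure. Compound stocks were 1000 µg/mL in DMSO. Yeast broth cultures (18–24 h) were adjusted to 0.5 McFarland, about 1×10^6 cells/mL. A 6 mm well was loaded with 30 µL compound. Plates were incubated at 30 °C for 24 h, and inhibition zones were measured in mm. C. glabrata and C. tropicalis were precultured in malt extract broth.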

Candida tropicalis = experiment: Antimicrobial activity against Candida tropicalis assessed as zone of inhibition at 100 mg for 24 hrs at 30 degC by disk diffusion test; type: functional, organism-based; outline: as §5
Nakaseomyces glabratus = experiment: Antimicrobial activity against Candida glabrata assessed as zone of inhibition at 100 mg for 24 hrs at 30 degC by disk diffusion test; type: functional, organism-based; outline: as §5
Saccharomyces cerevisiae = experiment: Antimicrobial activity against Saccharomyces cerevisiae ATCC 9763 assessed as zone of inhibition at 100 mg for 24 hrs at 30 degC by disk diffusion test; type: functional, organism-based; outline: as §5
MCF7 [25] = experiment: Antiproliferative activity against human MCF7 cells after 24 and 72 hrs by MTT assay; type: functional, cell-based; outline: as §1
Micrococcus luteus [26] = experiment: Antimicrobial activity against Micrococcus luteus ATCC 9341 assessed as zone of inhibition at 30 mg for 24 hrs at 30 degC by disk diffusion test; type: functional; details: ATCC 9341, 24 h, read-out: DIZ

COc1cccc2c1C(=O)c1c(O)c3c(c(O)c1C2=O)C[C@@](O)(C(=O)CO)C[C@@H]3O[C@H]1C[C@H](N)[C@H](O)[C@H](C)O1 [DOXORUBICIN]
IC50 (HL-60 [1]): 0.33 µM | IC50 (HT-29 [2]): 0.31 µM | IC50 (Caco-2 [3]): 0.35 µM | IC50 [4]: 0.33 µM | IC50 (HeLa [5]): 0.34 µM | Activity (HL-60 [6]): 2% | Activity (HT-29 [7]): 5% | Activity (Caco-2 [8]): 4% | Activity (SAOS-2 [9]): 2% | Activity (MCF7 [10]): 1% | Activity (HeLa [11]): 2% | Activity (HL-60 [12]): 45% | Activity (HT-29 [13]): 49% | Activity (Caco-2 [14]): 47% | Activity (SAOS-2 [15]): 34% | Activity (MCF7 [16]): 44% | Activity (HeLa [17]): 28%

CC[C@H]1OC(=O)[C@H](C)[C@@H](O[C@H]2C[C@@](C)(OC)[C@@H](O)[C@H](C)O2)[C@H](C)[C@@H](O[C@@H]2O[C@H](C)C[C@H](N(C)C)[C@H]2O)[C@](C)(O)C[C@@H](C)C(=O)[C@H](C)[C@@H](O)[C@]1(C)O [ERYTHROMYCIN]
zone of inhibition at 15000 µg/disc (Micrococcus luteus [18]): 30 mm | diameter of the inhibition zone (DIZ) (Enterococcus faecalis [19]): inactive | diameter of the inhibition zone (DIZ) (Bacillus subtilis [20]): 25 mm

GENTAMICIN
inhibition zone (IZ) (Escherichia coli): 21 mm | inhibition zone (IZ) (Salmonella typhimurium): 16 mm | inhibition zone (IZ) (Micrococcus luteus [21]): 15 mm | inhibition zone (IZ) (Staphylococcus aureus): 20 mm | inhibition zone (IZ) [22]: 17 mm | inhibition zone (IZ) (Klebsiella pneumoniae): 19 mm | inhibition zone (IZ) (Pseudomonas aeruginosa): 20 mm | inhibition zone (IZ) (Proteus vulgaris): 24 mm | inhibition zone (IZ) (Enterococcus faecalis [23]): 11 mm | inhibition zone (IZ) (Bacillus cereus): 24 mm | inhibition zone (IZ) (Bacillus subtilis [24]): 20 mm | inhibition zone (IZ) (Bacillus thuringiensis): 21 mm

NYSTATIN
inhibition zone (IZ) (Cyberlindnera jadinii): 21 mm | inhibition zone (IZ) (Candida tropicalis): 15 mm | inhibition zone (IZ) (Nakaseomyces glabratus): 16 mm | inhibition zone (IZ) (Saccharomyces cerevisiae): 15 mm

CC(=O)O[C@H]1C(=O)[C@@]2(C)[C@H]([C@H](OC(=O)c3ccccc3)[C@]3(O)C[C@H](OC(=O)[C@H](O)[C@@H](NC(=O)c4ccccc4)c4ccccc4)C(C)=C1C3(C)C)[C@]1(OC(C)=O)CO[C@@H]1C[C@@H]2O [PACLITAXEL]
IC50 (HL-60 [1]): 0.32 µM | IC50 (HT-29 [2]): 0.29 µM | IC50 (Caco-2 [3]): 0.31 µM | IC50 [4]: 0.35 µM | IC50 (MCF7 [25]): 0.33 µM | IC50 (HeLa [5]): 0.29 µM | Activity (HL-60 [6]): 53% | Activity (HT-29 [7]): 52% | Activity (Caco-2 [8]): 52% | Activity (SAOS-2 [9]): 42% | Activity (MCF7 [10]): 50% | Activity (HeLa [11]): 44% | Activity (HL-60 [12]): 0% | Activity (HT-29 [13]): 2% | Activity (Caco-2 [14]): 2% | Activity (SAOS-2 [15]): 1% | Activity (MCF7 [16]): 1% | Activity (HeLa [17]): 2%

CN(C)[C@@H]1C(O)=C(C(N)=O)C(=O)[C@@]2(O)C(O)=C3C(=O)c4c(O)cccc4[C@@](C)(O)[C@H]3C[C@@H]12 [TETRACYCLINE]
zone of inhibition at 30000 µg/disc (Micrococcus luteus [26]): 26 mm

CC1(C)S[C@@H]2[C@H](NC(=O)[C@H](N)c3ccccc3)C(=O)N2[C@H]1C(=O)O [AMPICILLIN]
diameter of the inhibition zone (DIZ) (Escherichia coli): inactive | diameter of the inhibition zone (DIZ) (Klebsiella pneumoniae): inactive | diameter of the inhibition zone (DIZ) (Pseudomonas aeruginosa): inactive | diameter of the inhibition zone (DIZ) (Proteus vulgaris): inactive | zone of inhibition at 10000 µg/disc (Enterococcus faecalis [23]; ATCC 29212, 24 h, read-out: DIZ): 14 mm | diameter of the inhibition zone (DIZ) (Bacillus cereus): inactive | diameter of the inhibition zone (DIZ) (Bacillus subtilis [24]): inactive | diameter of the inhibition zone (DIZ) (Bacillus thuringiensis): inactive

O=C(N[C@H](CO)[C@H](O)c1ccc([N+](=O)[O-])cc1)C(Cl)Cl [CHLORAMPHENICOL]
zone of inhibition at 30000 µg/disc (Micrococcus luteus [26]): 25 mm
